From PubChem
MT1-MMP act inh – blockers of MT1-MMP proenzyme processing, primary screen, HT1080 RFP-PRO-GFP cells, GFP/RFP fluorescence; Matrix metalloproteinase-14 (Homo sapiens), P50281; 0.061% of 360,000 active; GFP/RFP ratio fluorescence, overnight; percent of plate control window, DMSO zero; GFP/RFP ratio change, % at 20 µM; AID 651647, 2012;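 active = GFP/RFP ratio change of at least 30% with cell ATP level not reduced by more than half and red fluorescence within 50% of control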
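Assay system: HT1080 RFP-PRO-GFP cells. Benchmarks: DMSO vehicle wells and RFP-L50D-GFP reporter cell wells. Times: overnight cell settling, then overnight compound exposure, 37 °C, 5% CO2. Compound: 20 µM single dose, 1% DMSO. Read-out basis: GFP/RFP fluorescence ratio.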
Tn6 DDE FP – inhibitors of Tn6 peptide binding to fibrin DD(E), primary screen, biochemical, fluorescence polarization, human fibrin, Tn6 probe. Fibrin DD(E) TRITC-Tn6 fluorescence polarization displacement. inhibition, % at 8.3 µM. 0.21% of 370,000 active. AID 720509, 2013;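 active = inhibition above a per-campaign cutoff: mean of compounds within control limits plus 3 SD, cut at about 15% in these data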;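 note: 0% = median of all compound wells on the plate and 100% = blocking peptide control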
Target sequence (P02675 whole entry, looked up): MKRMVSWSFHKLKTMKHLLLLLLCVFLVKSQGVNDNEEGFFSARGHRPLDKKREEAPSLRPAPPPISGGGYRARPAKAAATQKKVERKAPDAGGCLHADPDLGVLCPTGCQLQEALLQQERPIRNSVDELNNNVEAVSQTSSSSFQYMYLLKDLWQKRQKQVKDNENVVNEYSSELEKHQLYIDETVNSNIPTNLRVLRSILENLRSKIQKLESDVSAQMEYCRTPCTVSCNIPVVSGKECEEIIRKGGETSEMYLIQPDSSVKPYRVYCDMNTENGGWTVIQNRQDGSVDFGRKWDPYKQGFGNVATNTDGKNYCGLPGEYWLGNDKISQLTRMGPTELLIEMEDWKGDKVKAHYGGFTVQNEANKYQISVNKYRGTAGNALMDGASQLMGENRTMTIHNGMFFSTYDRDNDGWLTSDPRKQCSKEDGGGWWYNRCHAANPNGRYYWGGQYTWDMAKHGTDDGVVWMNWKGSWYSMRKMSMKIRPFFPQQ
Tn7 DDE FP – inhibitors of Tn7 peptide binding to fibrin DD(E), primary screen, biochemical, fluorescence polarization, human fibrin, Tn7 probe | 0.13% of 370,000 active | AID 720508, 2013 | inhibition, % at 8.3 µM | FP displacement of FITC-Tn7 peptide from fibrin DD(E); 0% = median of compound wells per plate | Fibrinogen beta chain (Homo sapiens), P02675;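 active = inhibition above the mean of compounds falling within the control limits plus 3 SD of them, cut at about 14% in these data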;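 note: 0% = plate median of compound wells and 100% = 10 µM Aha-Tn7 peptide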
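Test system – human fibrin DD(E) · Times – 10 min preincubation, 3 h with tracer, room temperature · Detection – fluorescence polarization of the labelled Tn7 tracer · Measure – percent inhibition normalized to high-control wells · Benchmarks – high control wells with 10 µM unlabelled Aha-Tn7 peptide (full inhibition) · Repeats – singlicate testing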
Neddylation inh – inhibitors of cullin neddylation, primary screen, biochemical, TR-FRET, uHTS, NAE and Ubc12; NEDD8-conjugating enzyme Ubc12 (Homo sapiens) + NEDD8-activating enzyme E1 regulatory …; 0.58% of 360,000 active; calls only at 25 µM; in the data active = inhibition above about 36%
proKLK7 act – proKLK7 zymogen activators, primary screen, biochemical, fluorescence intensity; Kallikrein-7 (Homo sapiens), P49862; purified proKLK7, EDANS-DABCYL substrate fluorescence; 100% is mature enzyme control, 0% vehicle; activation, % at 7 µM; 0.9% of 370,000 active; AID 652039, 2013;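 active = activation above the mean of all tested compounds plus 3 SD, computed per campaign excluding outliers beyond control limits, cut at about 13% in these data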
SKN-1 block – suppressors of acrylamide-induced Pgst-4::GFP reporter in worms, primary screen, SKN-1 inhibitor project, whole organism, uHTS, GFP/RFP fluorescence ratio, strain VP596. C. elegans VP596 Pgst-4::GFP/RFP ratio, 24 h. inhibition, % at 21.8 µM. 0.49% of 360,000 active;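 active = interference check ratio from 0.5 to 1.5 plus GFP to RFP signal ratio inhibition reaching or exceeding a fixed threshold, cut at about 30% in these data, passing the limit was not always enough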
DDE Tn6 FP ctr – counter-screen for inhibitors of Tn6 peptide binding to fibrin DD(E); shares compounds with Tn6 DDE FP; 2% of 680 active; TRITC-Tn6 fluorescence polarization displacement; 0% = median of compound wells, not DMSO; inhibition, % at 8.3 µM;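 active = inhibition above the mean of test compounds lying between the control limits plus 3 SD of those, cut at about 14% in these data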;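 note: 0% = median of compound wells and 100% = wells with Aha-Tn7 blocking peptide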
Tn6 DDE conf – inhibitors of Tn6 peptide binding to fibrin DD(E), confirmation, biochemical, fluorescence polarization, human fibrin, Tn6 probe; shares compounds with Tn6 DDE FP; FP displacement of TRITC-Tn6 peptide from DD(E); 0% = per-plate median of test wells; inhibition, % at 8.3 µM; 10% of 680 active;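 active = inhibition above the mean of compounds lying within the control limits plus 3 SD, cut at about 16% in these data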;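 note: 100% = high control wells holding a competing inhibitor peptide at 10 µM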
An asterisk follows results filed as active; i = inactive; nt = no result shown. A selection: hits, their analogues and other compounds. The true share with any hit is near 2.2%.

SMILES	MT1-MMP act inh	Tn6 DDE FP	Tn7 DDE FP	Neddylation inh	proKLK7 act	SKN-1 block	DDE Tn6 FP ctr	Tn6 DDE conf
CC1(C(=O)NS(=O)(=O)c2cccc(Cl)c2)CCN1C(=O)Cc1cc(F)ccc1F (stereo not drawn)	5	16*	-2	i	0	29	-2	-4
O=C(C1CCCCC1)N1CCN(c2ccccc2F)CC1	2	42*	6	i	0	0	5	4
O=c1[nH]nc(Cc2ccc(Cl)cc2)c2ccccc12	3	15*	4	i	1	-2	0	-3
COc1cc(OC)c(OC)cc1C#N	-1	3	0	i	0	-4	nt	nt
Cc1ccc(-c2cc(C(=O)NN=Cc3cccc(OCc4ccccc4)c3)[nH]n2)cc1C	nt	20*	-6	nt	3	nt	8	16*
O=C(CSc1nnc(CNC(=O)c2ccco2)o1)NC1CCCC1	-7	16*	7	i	0	7	0	-3
Cc1ccc(-c2csc3ncnc(N4CCN(c5ccccc5O)CC4)c23)cc1	-11	16*	4	i	0	2	4	-2
Cc1ccccc1C(=O)Nc1ccc(-c2nc3ccc(C(=O)c4ccccc4)cc3[nH]2)cc1	-3	38*	-2	i	-97	15	14*	22*
CN(CC(=O)N1CCc2ccccc21)S(=O)(=O)c1cccs1	0	16*	-5	i	0	-2	1	-4
NC(=O)c1cc(-c2csc(NCCc3ccccc3)n2)ccc1O	0	-2	0	i	-1	16	nt	nt
O=[n+]1c2c(n([O-])c3cc(F)c(N4CCCC4)cc31)CCC2	-124	16*	12	i	8	44	4	17*
CC1(C)N=C(N)N=C(N)N1c1cccc(C#N)c1	-4	16*	3	i	-1	-1	9	6
CCOC(=O)c1c(C)[nH]c(O)c1C=Nc1ccc(Cl)cc1	-34	32*	-4	i	3	32	2	-3
O=C(c1ccc(Br)cc1)N1CCN(S(=O)(=O)c2ccccc2)CC1	2	16*	-9	i	-1	2	-5	-11
COc1ccccc1NS(=O)(=O)c1cc(C(=O)NCC(c2ccco2)N(C)C)ccc1C (stereo not drawn)	-4	0	3	i	0	10	nt	nt
COc1ccc(CC(=O)OCC(=O)N2CCCC(C)C2)cc1 (stereo not drawn)	0	15*	-2	i	0	22	-4	-8
CCCCCC(=O)Oc1cccc(N2C(=O)C3CCCCC3C2=O)c1 (stereo not drawn)	-2	-4	3	i	0	20	nt	nt
Cc1cnc(NS(=O)(=O)c2ccccc2)c(Br)c1	-3	2	-3	i	0	5	nt	nt
CC(=O)Nc1sc2c(c1-c1nc3ccccc3s1)CCOC2	nt	16*	-1	nt	nt	nt	11	7
COc1ccc(-c2oc3ncnc(NCCCN4CCOCC4)c3c2-c2ccc(OC)cc2)cc1	-8	0	-5	nt	-4	11	nt	nt
CCCCc1cc(=O)oc2cc(OCC(=O)Nc3cccnc3)c(Cl)cc12	0	4	2	i	0	-8	nt	nt
